Experimental data reported in the RNAGym collection of RNA variant scans (doi:10.1126/science.aae0568).
Variants at the floor of the assay were thinned out.

B1: tRNA (parent)
chain: GUUCCGUUGGCGUAAUGGUAACGCGUCUCCCUCCUAAGGAGAAGACUGCGGGUUCGAGUCCCGUACGGAACG

Variants of: B1
Test: yeast fitness relative to wild type (ratio to wild type); higher = fitter; tRNA-Arg(CCU), competitive growth, 37 C, YPD
How it was run: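 Genotype frequency changes were the basis for Darwinian fitness relative to wild type. The frequencies came from 100-nucleotide paired-end sequencing of gene amplicons from the start population and each end population of pooled yeast strains with tRNA-Arg(CCU) gene variants at the native locus. Competition ran in YPD at 37°C for 24 hours in six replicates, genotypes needed ≥ 100 starting reads, and estimates < 0.5 were set to 0.5.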
For GUAUCGAUGGCGUAAUGGUAACGUGUCUCCCUCCUAAGGAGAAGACUGCGGGUUCGAGUCCCGUACGGAGCG [U3A C4U U7A C24U A70G], the yeast fitness was no more than 0.5. Work on GUAUCGAUGGCGUAAUGGUAACGUGUCUCCCUCCUAAGGAGAAGACUGCGGGUUCGAGUCCCGUACGGAUCG [U3A C4U U7A C24U A70U] yielded a yeast fitness of no more than 0.5. Variant GUAUCGAUGGCGUAAUGGUAACGUGUCUCCCUCCUAAGGAGAAGACUGCGGGUUCGAGUCAGGUGCGGAACG [U3A C4U U7A C24U C61A C62G A65G] has a yeast fitness of no more than 0.5. For GUAUCGAUGGCAUAAUGGUAACGCGUCUCGCUCCUAAGGAGAAGACUGCGGGUUCGAGUCCCGUACGGAACG [U3A C4U U7A G12A C30G], the yeast fitness was no more than 0.5. GUAUCGUAGACGUAAUGGUAGCGCGUCUCCCUCCUAAGGAGAAGACUGGGGGUUCGGGUCCCGUACUGAACG [U3A C4U U8A G10A A21G C49G A57G G67U] gave a yeast fitness of 0.655. In the case of GUAUCGUUGGCGAAAUGGUAACGCGUCUCCCUCCUAAGGAGAAGACUGCGAGUUCGAGUCCCGUACGGAACG [U3A C4U U13A G51A], the yeast fitness is reported as no more than 0.5. GUACAGUUGGCGUAAUGGUAACGCGUCUCCCUCCUAAGGAGAAGACUGCGGGUUCGAGUCCCGUACGGAACG [U3A C5A] showed a yeast fitness of 0.806. GUACAGUUGGCGUAAUGGUAACGCGUCUCCCUCCUAAGGAGAAGCCUGCCGGUUCGAGUCCCGUACGGAACG [U3A C5A A45C G50C] gave a yeast fitness of no more than 0.5. GUACAGUUGGCGUAAUGGUAACGCGUCUCCCUGUUAAGGAGAAGACUGCGGGUUCGAGUCGCGUACGGAACG [U3A C5A C33G C34U C61G] showed a yeast fitness of no more than 0.5. Work on GUACACUUGGCGUAGAGGUAACGCGUCUCCCUCCUAAGGAGAAGACUGGGGGUUCGAGUCCCGUACGGAACG [U3A C5A G6C A15G U16A C49G] yielded a yeast fitness of no more than 0.5. GUACACUUGGCGUAGAGGUAACGCGUCUCCCUCCUAAGGAGAAGACUGCGGGUUCGAGUCCCGUACUGAACG [U3A C5A G6C A15G U16A G67U] showed a yeast fitness of no more than 0.5. For GUACACUUGGUGUAGAGGUAACGCGGCUCCCUCCUAAGGAGAAGACUGCGGGUUCGAGUGUCGUACGGAACG [U3A C5A G6C C11U A15G U16A U26G C60G C61U], the yeast fitness was no more than 0.5. With GUACAGUUGGCGUAAUAGUAAUGCGUCUCCCUCCUAAGGAGAAGACUGCGGGUUCGAGUCCCGUAUGGAACG [U3A C5A G17A C22U C66U] the yeast fitness was 0.531. Variant GUACGGUUGGCGUGAUGGUAACGAGUCUCCCUCCUAAGGAGAAGACUGCGCCUUCGAGUCCCGUACGGAACG [U3A C5G A14G C24A G51C G52C] has a yeast fitness of no more than 0.5. In the case of GUACGGUUGGUGUAAUGGUAACGAGUCUCUCUCCUAAGGAGAAGACUGCGGGUUCGAGUCCCGUACGGAGCG [U3A C5G C11U C24A C30U A70G], the yeast fitness is reported as no more than 0.5. GUACGGUUGGCGUAAUGGUAACGAGUCUCUCUCCUAAGGAGAAGACUGCGGGUUCGAGUCCCGUACGGAGCG [U3A C5G C24A C30U A70G] gave a yeast fitness of no more than 0.5. Variant GUACGGUUGGCGUAAUGGUAACGCGUCUGCCUCCUCAGGAGAAGACUGCGGGGUCGAGUCCCGUACGGAACG [U3A C5G C29G A36C U53G] has a yeast fitness of no more than 0.5. In the case of GUACGGCUGGCGUAAUGGUAACGCGUCUCCCUCCAAAGGUGAAGAGUGCGGGAUCGAGUCCCGUACGCAACG [U3A C5G U7C U35A A40U C46G U53A G68C], the yeast fitness is reported as no more than 0.5. GUACGGUUGGCGGAAUGGUAACGCGUCUCCCUCCUAAGGAGAAGAGUGCGGGUUCGAGUCCGGUACGGAUCG [U3A C5G U13G C46G C62G A70U] gave a yeast fitness of no more than 0.5. With GUACGGUUGGCGGAAUGGUAACGCGUCUCCCUCCUAAGCAGAAGACUGCGGGUUCGAGUCCCGUACGGACCG [U3A C5G U13G G39C A70C] the yeast fitness was no more than 0.5. Variant GUACUGUUGGCGUGAUGGUAACGCGUCUCCCUCGUAAGGAGACGACUGCGGGUUCGAGUCCCGUACGGAACG [U3A C5U A14G C34G A43C] has a yeast fitness of no more than 0.5. GUACUGUUGGCGUAAUGGUAACGCGUCUCCCUCCUAAGGAGGAGAGUGCGGGUUCGAGUCCCGUACGGAACG [U3A C5U A42G C46G] showed a yeast fitness of no more than 0.5. In the case of GUACUGUUGGCGUAAUGGUAAGGCGUCUCCCUCGUAGGGAGAAGACUGCGGGUUCGAGUCCCGUGCGGAACG [U3A C5U C22G C34G A37G A65G], the yeast fitness is reported as no more than 0.5. In the case of GUACUGUUGGCGUAAUGGUAACGCGUCUCCGUCCUAAGGAGAAGACUGCGGGUUCGGGUCCCGUACGGAACG [U3A C5U C31G A57G], the yeast fitness is reported as no more than 0.5. In the case of GUACCGUUGGAGUAAUGGUAACGCGUCUCCCUCCUAAGGAGAAGACUGCGGGUUCGAGUCCCGUACGGAACG [U3A C11A], the yeast fitness is reported as 0.607. Work on GUACCGUUGGAGUAAUGGUAACGCGUCUCCCUCCUAAGGAGAAGACUGCGGGUUCGAGUCCCGUACGGCACG [U3A C11A A69C] yielded a yeast fitness of no more than 0.5. GUACCGUUGGAGUAAUGGUAACGCGUCUCCCUUCUAAGGAGAAGACUGCGGGUUCGAGUCCCGUACGGACCG [U3A C11A C33U A70C] gave a yeast fitness of no more than 0.5. GUACCGUUGGAGUAAUGGUAACGCGUCUCCCUUCUAAGGAGAAGACUGCGGGUUCGAGUCCCGUACGCAACG [U3A C11A C33U G68C] showed a yeast fitness of no more than 0.5. For GUACCGUUGGGGUAAUGGUAACGCGUCUCCCUCCUAAGGAGAAGACUGCGGGUUCGAGUCCCGUACGGAACG [U3A C11G], the yeast fitness was 0.643. With GUACCGUUGGGGUCAUGGUAACGGGUCUCCCUCCUAAGGAGAAGACUGCGGGUUCGAGUCCUGUGCGGAACG [U3A C11G A14C C24G C62U A65G] the yeast fitness was 0.595. GUACCGUUGGGGUCAUGGUAACGCGUCUCCCUCCUAAGGAGAAGACUGCGGGUUCGAGUCCUGUACCGAACG [U3A C11G A14C C62U G67C] showed a yeast fitness of no more than 0.5. With GUACCGUUGGGGUAAUGGUAACGCGUCUCCGUCCUAAGGAGAAGACUGCGGGUUCGAGUCCCGUGCGGAACG [U3A C11G C31G A65G] the yeast fitness was no more than 0.5. For GUACCGUUGGGAUAAUGGUAAUGCGUCUCCCUCCUAAGGAGAAGACUGCGGGUUCGAGUCCCGUACGGAACG [U3A C11G G12A C22U], the yeast fitness was no more than 0.5. In the case of GUACCGUUGGGAUAAUGGUAAUGCGUCUCCCUCCUAAGAAGAAGACUGCGGGUUCGAGUCCCGUGCGGAACG [U3A C11G G12A C22U G39A A65G], the yeast fitness is reported as no more than 0.5. GUACCGUUGGGGUAAUGGUAACGCGUCUCCCUCCUAAGGACAAGACUGCGGGUUCGACUCCCGUACGGAACG [U3A C11G G41C G58C] gave a yeast fitness of 0.733. Variant GUACCGUUGGGGUAAUGGUAACGCGUCACCCUCCUAAGGACAAGACUGCGGGUUCGACUCCCGUACGGAACG [U3A C11G U28A G41C G58C] has a yeast fitness of no more than 0.5. Work on GUACCGUUGGUGUAAUGGUGACGCGUCUCCCUCCUAAGGAGAAGACUGCGGGUUCGAGUCCCGUACGGAACG [U3A C11U A20G] yielded a yeast fitness of 0.654. GUACCGUUGGUGUAAUGGUAACGCGUCUCCCUCCUAAGGAGAAGACUGCGGGUUGGAGUCCCGUCCGGAACG [U3A C11U C55G A65C] showed a yeast fitness of no more than 0.5.
